Pf Dd2 inh = P. falciparum Dd2 growth inhibitors, primary screen, SYBR Green fluorescence, single dose replicates. activity change, % at 10 µM. 94,000 compounds, 2.3% hits. 72 h; hits give low values; in the data active = activity change below about -80%; inconclusive = no clear call, values can overlap the other calls
KDM4C inh = inhibitors of GASC-1 (KDM4C) histone demethylase, primary screen, biochemical, single concentration HTS | 96,000 compounds, 0.15% hits | AID 720574, 2013 | inhibition, % at 12.5 µM | Lysine-specific demethylase 4C (Homo sapiens), Q9H3R0 | GST-KDM4C 2-372, H3K9me3 peptide, LANCE TR-FRET;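 active = mean replicate inhibition above about 25%, with at least 55% of replicates also reaching it, limit read from the data, passing the limit was not always enough; inconclusive = only one of those two conditions met; inactive = neither condition met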
Target sequence (Q9H3R0 2-372 limits assumed): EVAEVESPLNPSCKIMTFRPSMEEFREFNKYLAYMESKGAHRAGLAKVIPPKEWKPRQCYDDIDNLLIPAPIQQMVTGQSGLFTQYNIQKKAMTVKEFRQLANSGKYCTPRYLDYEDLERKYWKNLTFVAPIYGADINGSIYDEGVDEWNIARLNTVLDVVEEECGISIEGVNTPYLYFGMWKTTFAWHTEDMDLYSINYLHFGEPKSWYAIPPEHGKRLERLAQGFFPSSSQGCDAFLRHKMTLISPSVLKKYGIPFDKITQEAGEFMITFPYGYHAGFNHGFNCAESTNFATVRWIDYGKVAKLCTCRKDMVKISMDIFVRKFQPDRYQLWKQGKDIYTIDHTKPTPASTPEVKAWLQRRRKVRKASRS
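System: N-terminal GST-fused human GASC-1 (KDM4C) fragment, residues 2-372 / Amount: 10 nM GST-KDM4C in enzyme reaction / Also added: H3K9me3 peptide with Fe(II)/2OG / Times: 30 min demethylation and 1 h detection at room temperature / Signal: LANCE TR-FRET / Read-out basis: Fall in 671/618 emission ratio as inhibition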
IDH1 R132H inh = inhibitors of IDH1 R132H reductase, primary screen, biochemical, plate reader, single point | AID 624101, 2012 | 70,000 compounds, 0.18% hits | Isocitrate dehydrogenase [NADP] cytoplasmic (Homo sapiens), O75874 | inhibition, % at 10 µM | diaphorase/resazurin fluorescence, 60 min; in the data active = inhibition above about 34%; inconclusive = no clear call, values can overlap the other calls; inactive = below about 11%;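 note: 0% = DMSO and 100% = no enzyme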
T cruzi growth-1 = T. cruzi intracellular proliferation inhibitors, primary screen, cell-based, beta-gal Tulahuen parasites, NIH3T3 host, luminescence | 77,000 compounds, 5.9% hits | inhibition, % at 8.34 µM | T. cruzi beta-gal in NIH3T3, GalScreen luminescence, 90 h;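 active = mean inhibition above about 93%, with at least 55% of replicates each passing it, limit read from the data, passing the limit was not always enough; inconclusive = only one of those two conditions holds; inactive = neither condition holds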
T cruzi growth-2 = T. cruzi intracellular proliferation inhibitors, confirmation, cell-based, NIH3T3 host, beta-gal parasite, luminescence, cherry-pick. T. cruzi beta-gal in NIH3T3, GalScreen luminescence, 90 h. shares compounds with T cruzi growth-1. inhibition, % at 8.35 µM. AID 651739, 2012. 5,600 compounds, 72% hits;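 active = mean replicate inhibition above about 95% and at least 55% of replicates individually reaching it, limit read from the data; inconclusive = only one of the two criteria is met; inactive = neither criterion is met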
T cruzi growth-3 = inhibitors of intracellular T. cruzi replication, confirmation, NIH3T3 host cells, beta-gal parasites, cherry-pick, set 2. T. cruzi beta-gal in NIH3T3, GalScreen luminescence, 90 h. shares compounds with T cruzi growth-1. inhibition, % at 2.09 µM. 5,600 compounds, 21% hits;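 active = mean inhibition above about 95%, with at least 55% of replicates also reaching it, limit read from the data; inconclusive = meets just one of the two conditions; inactive = meets neither condition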;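 note: plate controls were neutral control median for no effect and positive control median for full effect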
NIH3T3 tox = cytotoxicity in mouse NIH/3T3 fibroblasts, confirmation, cytotoxicity control for T. cruzi proliferation inhibitor project, cell-based, cherry-pick, single point; cytotoxicity (signal decrease), % at 8.35 µM; 5,600 compounds, 14% hits; shares compounds with T cruzi growth-1; NIH/3T3 viability, CellTiter-Glo ATP luminescence, 90 h;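 active = mean signal decrease across replicates above about 35% based on untreated-well scatter, with enough replicates individually passing, limit read from the data; inconclusive = no rule stated though some were filed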;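 note: 0% = median of neutral control wells and 100% = median of positive control wells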
NIH3T3 tox 2 = NIH/3T3 fibroblast cytotoxicity, confirmation, cytotoxicity control, cell-based, cherry-pick, single point, set 2; shares compounds with T cruzi growth-1; NIH/3T3 viability, CellTiter-Glo ATP luminescence, 90 h; inhibition, % at 24.9 µM; 5,600 compounds, 56% hits; AID 651744, 2012;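 active = mean loss of cell viability signal at or above a set limit, and enough replicates individually reaching it; inconclusive = meets only the mean limit or only the replicate share; inactive = meets neither condition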;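 note: 0% = median of neutral control wells and 100% = median of positive control wells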
Active calls of the source: *. The list is not random: actives were taken first. Their share in the collection is about 5.8%.

C[C@@H]1CN([C@@H](C)CO)C(=O)c2cc(-c3cncnc3)cnc2O[C@@H]1CN(C)C(=O)Nc1ccc2c(c1)OCO2 was read as Pf Dd2 inh 58, KDM4C inh 2, IDH1 R132H inh -1 and T cruzi growth-1 44.
Cc1ccc(S(=O)(=O)N(C)C[C@H]2OCCCC[C@@H](C)Oc3ccc(NC(=O)Cc4ccccc4)cc3C(=O)N([C@@H](C)CO)C[C@H]2C)cc1 was read as Pf Dd2 inh -65, KDM4C inh -1, T cruzi growth-1 108*, T cruzi growth-2 106*, T cruzi growth-3 61, NIH3T3 tox -19 and NIH3T3 tox 2 -3.
C[C@H]1CN([C@@H](C)CO)C(=O)c2cc(C3=CCCCC3)cnc2O[C@@H]1CN(C)Cc1cccc(F)c1 was read as Pf Dd2 inh -14, KDM4C inh 0, IDH1 R132H inh -2 and T cruzi growth-1 29.
`C[C@@H]1CCCCO[C@H](CN(C)C(=O)Nc2ccc3c(c2)OCO3)[C@H](C)CN([C@@H](C)CO)C(=O)c2cc(NC(=O)NC3CCCCC3)ccc2O1` gave Pf Dd2 inh -73, KDM4C inh 3 and T cruzi growth-1 64.
Screening C/C=C/c1ccc2c(c1)O[C@@H](CN(C)C(=O)Cc1ccncc1)[C@@H](C)CN([C@H](C)CO)S2(=O)=O returned Pf Dd2 inh -58, KDM4C inh -4, IDH1 R132H inh 0 and T cruzi growth-1 -11.
C[C@@H]1CN([C@@H](C)CO)C(=O)c2cc(NC(=O)Nc3ccc(C(F)(F)F)cc3)ccc2O[C@@H](C)CCCCO[C@H]1CN(C)Cc1ccc(C(F)(F)F)cc1 was read as Pf Dd2 inh -68, KDM4C inh 0, IDH1 R132H inh -1, T cruzi growth-1 inconclusive, T cruzi growth-2 -41, T cruzi growth-3 -40, NIH3T3 tox 6 and NIH3T3 tox 2 -11.
Screening Cc1ccc(S(=O)(=O)Nc2ccc3c(c2)C(=O)N([C@H](C)CO)C[C@H](C)[C@H](CN(C)CC2CC2)OCCCC[C@H](C)O3)cc1 returned Pf Dd2 inh -28, KDM4C inh -1, T cruzi growth-1 inconclusive, T cruzi growth-2 inconclusive, T cruzi growth-3 48, NIH3T3 tox -15 and NIH3T3 tox 2 13.
CCCN(C)C[C@H]1OCCCC[C@@H](C)Oc2ccc(NC(=O)c3ccncc3)cc2C(=O)N([C@H](C)CO)C[C@@H]1C was read as Pf Dd2 inh -19, KDM4C inh 4, IDH1 R132H inh 0 and T cruzi growth-1 64.
Screening C[C@@H]1CCCCO[C@@H](CN(C)S(=O)(=O)c2ccc(F)cc2)[C@@H](C)CN([C@H](C)CO)C(=O)c2cc(NS(=O)(=O)c3ccc(F)cc3)ccc2O1 returned Pf Dd2 inh -47, KDM4C inh 0 and T cruzi growth-1 49.
`Cc1ccc(NC(=O)COc2ccc(C(=O)Nc3ccc(Cl)cc3)cc2)cc1` gave IDH1 R132H inh 0.
Cc1ccc(Cl)cc1NC(=O)CC(C(=O)O)N1CCNCC1 (stereo not given) was read as IDH1 R132H inh 0.
Screening C[C@H](CO)N1C[C@H](C)[C@H](CN(C)C(=O)Cc2ccncc2)Oc2cc(C3=CCCC3)ccc2S1(=O)=O returned Pf Dd2 inh -42, KDM4C inh -1 and T cruzi growth-1 80.
For C[C@@H]1CCCCO[C@@H](CN(C)C(=O)Nc2cccc3ccccc23)[C@H](C)CN([C@H](C)CO)C(=O)c2cc(NC(=O)Nc3ccc(F)cc3)ccc2O1 the results were Pf Dd2 inh -51, KDM4C inh -2, IDH1 R132H inh 1, T cruzi growth-1 96*, T cruzi growth-2 102*, T cruzi growth-3 109*, NIH3T3 tox -10 and NIH3T3 tox 2 2.
COC(=O)c1ccccc1NC(=O)c1ccc(NS(=O)(=O)c2cccc3cccnc23)cc1 was read as IDH1 R132H inh 0.
For CCOc1ccccc1NC(=O)CN1C(=O)c2cccc3cccc1c23 the results were IDH1 R132H inh 0.
Screening C[C@@H]1CN([C@@H](C)CO)S(=O)(=O)c2ccc(C#Cc3ccccc3)cc2O[C@@H]1CN(C)C(=O)Nc1ccc2c(c1)OCO2 returned Pf Dd2 inh inconclusive, KDM4C inh 9, IDH1 R132H inh -1, T cruzi growth-1 131*, T cruzi growth-2 107*, T cruzi growth-3 inconclusive, NIH3T3 tox 20 and NIH3T3 tox 2 30*.
For COCC#Cc1ccc2c(c1)O[C@H](CN(C)S(=O)(=O)c1cccc(F)c1)[C@H](C)CN([C@@H](C)CO)S2(=O)=O the results were Pf Dd2 inh -69, KDM4C inh -2, IDH1 R132H inh 0 and T cruzi growth-1 42.
For Cc1ccc(S(=O)(=O)Nc2ccc3c(c2)C(=O)N([C@H](C)CO)C[C@@H](C)[C@H](CN(C)S(=O)(=O)c2ccc(F)cc2)OCCCC[C@@H](C)O3)cc1 the results were Pf Dd2 inh -57, KDM4C inh 0, IDH1 R132H inh 1, T cruzi growth-1 109*, T cruzi growth-2 102*, T cruzi growth-3 76, NIH3T3 tox 6 and NIH3T3 tox 2 -17.
For COc1cccc(S(=O)(=O)N(C)C[C@H]2OCc3ccccc3-c3c(n(C)c4ccccc34)C(=O)N([C@@H](C)CO)C[C@H]2C)c1 the results were Pf Dd2 inh -75, KDM4C inh -3, IDH1 R132H inh 0 and T cruzi growth-1 74.
For C[C@H]1CCCCO[C@H](CN(C)C(=O)Nc2cccc3ccccc23)[C@@H](C)CN([C@@H](C)CO)C(=O)c2cc(NC(=O)c3ccccc3)ccc2O1 the results were Pf Dd2 inh -41, KDM4C inh -2 and T cruzi growth-1 80.
Cc1ccc(S(=O)(=O)N(C)C[C@@H]2Oc3cc(-c4cccc(F)c4)ccc3S(=O)(=O)N([C@@H](C)CO)C[C@@H]2C)cc1 was read as Pf Dd2 inh -51, KDM4C inh -1, IDH1 R132H inh -1, T cruzi growth-1 121*, T cruzi growth-2 100*, T cruzi growth-3 inconclusive, NIH3T3 tox -4 and NIH3T3 tox 2 37*.
C[C@@H]1CN([C@@H](C)CO)C(=O)c2cccc(NC(=O)c3ccncc3)c2O[C@H]1CN(C)Cc1ccc2c(c1)OCO2 was read as Pf Dd2 inh -8, KDM4C inh 3, IDH1 R132H inh 0, T cruzi growth-1 103*, T cruzi growth-2 97*, T cruzi growth-3 92, NIH3T3 tox -3 and NIH3T3 tox 2 27*.
`C[C@@H]1CCCCO[C@H](CN(C)Cc2ccc(C(F)(F)F)cc2)[C@H](C)CN([C@H](C)CO)C(=O)c2cc(NC(=O)Nc3ccccc3)ccc2O1` gave Pf Dd2 inh -74, KDM4C inh -1, IDH1 R132H inh 1, T cruzi growth-1 inconclusive, T cruzi growth-2 96*, T cruzi growth-3 120*, NIH3T3 tox -12 and NIH3T3 tox 2 -7.
C[C@@H]1CN([C@@H](C)CO)S(=O)(=O)c2ccc(C#Cc3ccccc3)cc2O[C@@H]1CN(C)S(=O)(=O)c1ccccc1F was read as Pf Dd2 inh -60, KDM4C inh -1, IDH1 R132H inh 2, T cruzi growth-1 123*, T cruzi growth-2 105*, T cruzi growth-3 109*, NIH3T3 tox 34 and NIH3T3 tox 2 47*.
